Source: ChEMBL document CHEMBL1932933, “A small chemical library of 2-aminoimidazole derivatives as BACE-1 inhibitors: Structure-based design, synthesis, and biological evaluation” (Eur J Med Chem, 2012)

Tests used:
[1] = Permeability of the compound by PAMPA; type: ADME; conditions: read-out: permeability
[2] = molecular target: T1, Beta-secretase 1 (Homo sapiens, UniProt P56817); experiment: Inhibition of BACE1 using methoxycoumarin-Ser-Glu-Val-Asn-Leu-Asp-Ala-Glu-Phe-Lys-dinitrophenyl as substrate preincubated 1 hr before substrate addition measured after 15 mins by FRET assay
[3] = Inhibition of BACE1 in chicken primary telencephalon neurons assessed as reduction of amyloid beta38 secretion after 24 hrs by ELISA; design: species or system Gallus gallus
Procedure, shortened: (§1)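 Aβ secretion from neurons after 24 h of inhibitor treatment. Data were corrected for mean neuron viability from an MTT reduction assay run after 24 h of treatment. Values are the mean of three independent experiments.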

[4] = Inhibition of BACE1 in chicken primary telencephalon neurons assessed as reduction of amyloid beta40 secretion after 24 hrs by ELISA; design: species or system Gallus gallus; procedure, shortened: as §1
[5] = Inhibition of BACE1 in chicken primary telencephalon neurons assessed as reduction of amyloid beta42 secretion after 24 hrs by ELISA; design: species or system Gallus gallus; procedure, shortened: as §1
[6] = Cytotoxicity against chicken primary telencephalon neurons at 25 uM after 24 hrs by MTT assay; design: species or system Gallus gallus
[7] = molecular target: T1, Beta-secretase 1; experiment: Inhibition of BACE1 using methoxycoumarin-Ser-Glu-Val-Asn-Leu-Asp-Ala-Glu-Phe-Lys-dinitrophenyl as substrate at 100 uM preincubated 1 hr before substrate addition measured after 15 mins by FRET assay
[8] = Cytotoxicity against chicken primary telencephalon neurons at 50 uM after 24 hrs by MTT assay; design: species or system Gallus gallus
[9] = Solubility of the compound; type: physicochemical
[10] = Gallus gallus, 24 h, read-out: IC50

T1 sequence (P56817 whole entry): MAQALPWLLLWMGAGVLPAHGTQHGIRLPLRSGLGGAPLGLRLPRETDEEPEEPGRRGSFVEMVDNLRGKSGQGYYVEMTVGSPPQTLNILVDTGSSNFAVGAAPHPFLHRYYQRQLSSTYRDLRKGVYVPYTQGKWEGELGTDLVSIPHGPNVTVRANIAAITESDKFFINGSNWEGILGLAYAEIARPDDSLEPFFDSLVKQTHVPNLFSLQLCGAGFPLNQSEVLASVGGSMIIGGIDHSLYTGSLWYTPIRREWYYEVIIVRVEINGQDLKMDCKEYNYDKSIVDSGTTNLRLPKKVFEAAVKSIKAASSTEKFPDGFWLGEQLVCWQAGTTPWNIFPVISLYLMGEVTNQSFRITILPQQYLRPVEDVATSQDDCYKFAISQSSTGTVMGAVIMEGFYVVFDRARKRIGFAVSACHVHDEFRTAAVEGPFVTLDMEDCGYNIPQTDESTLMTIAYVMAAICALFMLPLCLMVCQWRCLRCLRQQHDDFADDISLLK

Work on `CCn1cc(C(=O)O)c(=O)c2cc(F)c(N3CCNCC3)nc21` [ENOXACIN] yielded a Papp [1] of 0.3 ×10⁻⁶ cm/s.
In the case of `COc1cc(OC)cc(-c2ccc(Cc3cn(Cc4ccc(F)cc4)c(N)n3)cc2)c1`, the IC50 [2] is reported as 7.4 µM, the IC50 [3, 10] is reported as 15 µM and the IC50 [4, 10] is reported as 23 µM. For the same compound, the IC50 [5, 10] was 19 µM, the Activity [6] was “Toxic” and the Papp [1] was 4 ×10⁻⁶ cm/s.
In the case of `CN(C)CCCN1c2ccccc2Sc2ccccc21` [PROMAZINE], the Papp [1] is reported as 11.5 ×10⁻⁶ cm/s.
`Nc1nc(Cc2ccccc2)cn1Cc1ccccc1` showed an inhibition [7] of 19.6%.
In the case of `Nc1nc(Cc2ccc(-c3cccc4oc5ccccc5c34)cc2)cn1Cc1ccccc1Cl`, the IC50 [2] is reported as 5.95 µM, the IC50 [3] is reported as “Not Active” and the IC50 [4] is reported as “Not Active”. For the same compound, the IC50 [5] was “Not Active” and the Papp [1] was 4 ×10⁻⁶ cm/s.
With `COc1cc(OC)cc(-c2ccc(Cc3cn(Cc4cc(F)cc(F)c4)c(N)n3)cc2)c1` the IC50 [2] was 7.32 µM, the IC50 [3, 10] was 33 µM and the IC50 [4, 10] was 35 µM. For the same compound, the IC50 [5, 10] was 27 µM, the Papp [1] was 3.2 ×10⁻⁶ cm/s and the Activity [8] was “Toxic”.
In the case of `Nc1nc(Cc2ccc(-c3ccc(C(F)(F)F)cc3)cc2)cn1Cc1cc(F)cc(F)c1`, the IC50 [2] is reported as 5.59 µM, the IC50 [3] is reported as “Not Active” and the IC50 [4] is reported as “Not Active”. The IC50 [5] was “Not Active” and the solubility [9] was “Insoluble”.
Work on `CN1C(C(=O)Nc2ccccn2)=C(O)c2ccccc2S1(=O)=O` [PIROXICAM] yielded a Papp [1] of 0.4 ×10⁻⁶ cm/s.
Work on `Cn1c(=O)c2c(ncn2C)n(C)c1=O` [CAFFEINE] yielded a Papp [1] of 0.9 ×10⁻⁶ cm/s.
